# From PubChem BioAssay
# CASP6 VEID inh – blocks human caspase-6 cleavage activity. actives 0.53% (n = 350,000). purified caspase-6, Z-VEID-R110 cleavage fluorescence. inhibition, % at 12.5 µM. P55212;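 active = mean inhibition across replicates at least about 35%, with every replicate also reaching that limit, limit read from the data; inconclusive = only one of the two criteria met; inactive = neither criterion met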;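 note: 0% = median of neutral control wells and 100% = no fluorescence left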
# RAD54 branch – inhibitors of human RAD54 branch migration. Q92698. RAD54 Holliday junction branch migration, FAM/BHQ fluorescence. actives 0.14% (n = 360,000). inhibition, % at 10.4 µM;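 active = mean normalized replicate activity at least 40 and at least half of replicates scoring 40 or more; inconclusive = only one of the two criteria met; inactive = mean below 40 and under half of replicates reaching 40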;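 note: 0% = median of neutral control wells and 100% = median of positive control wells; inhibitors cause a drop in the FAM fluorescence signal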
# Target sequence (Q92698 whole entry, looked up): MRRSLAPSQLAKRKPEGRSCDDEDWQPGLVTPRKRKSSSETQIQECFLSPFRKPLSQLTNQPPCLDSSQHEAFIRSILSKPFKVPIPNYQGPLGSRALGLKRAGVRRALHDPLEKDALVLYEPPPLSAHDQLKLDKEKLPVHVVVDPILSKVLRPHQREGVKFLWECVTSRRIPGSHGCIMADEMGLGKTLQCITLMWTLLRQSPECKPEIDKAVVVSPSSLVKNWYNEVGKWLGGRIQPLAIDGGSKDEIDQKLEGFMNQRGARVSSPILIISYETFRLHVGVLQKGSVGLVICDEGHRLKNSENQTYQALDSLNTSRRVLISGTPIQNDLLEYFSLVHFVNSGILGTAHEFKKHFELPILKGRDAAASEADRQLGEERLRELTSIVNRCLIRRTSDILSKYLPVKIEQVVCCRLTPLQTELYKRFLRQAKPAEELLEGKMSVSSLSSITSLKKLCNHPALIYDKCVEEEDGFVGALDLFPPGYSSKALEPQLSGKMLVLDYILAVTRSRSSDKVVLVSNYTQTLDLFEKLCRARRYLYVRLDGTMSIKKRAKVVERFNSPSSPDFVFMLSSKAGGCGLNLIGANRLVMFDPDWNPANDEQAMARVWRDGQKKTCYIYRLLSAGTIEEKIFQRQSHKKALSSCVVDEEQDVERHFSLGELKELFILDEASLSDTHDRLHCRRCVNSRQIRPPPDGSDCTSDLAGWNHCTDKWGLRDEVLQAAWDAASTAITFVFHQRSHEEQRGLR
# RAD52 inh – inhibitors of human RAD52 DNA annealing; P43351; recombinant RAD52 DNA annealing, FRET fluorescence; inhibition, % at 18.7 µM; actives 0.46% (n = 360,000); AID 651710;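 active = every replicate showing at least 50% inhibition; inconclusive = mean inhibition at least 50% but not in every replicate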
# MLL AF4-AF9 inh – MLL-AF4/AF9 protein interaction inhibition; actives 0.47% (n = 350,000); inhibition, % at 10 µM; AlphaScreen, biotin-AF4 peptide binding to FLAG-AF9;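 active = every replicate reaching a set inhibition limit, whatever the replicate mean, cut at about 25% in these data; inconclusive = mean inhibition reaches that limit but some replicates miss it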;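 note: 0% = plate neutral control median and 100% = total signal loss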
# S100A4 inh HTS – S100A4-myosin IIA interaction inhibition; actives 0.14% (n = 360,000); AID 652163; S100A4/TAMRA-MyoIIA peptide fluorescence polarization; inhibition, % at 10.7 µM;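 active = mean inhibition of at least 70% across replicates, with every replicate also reaching that level; inconclusive = mean inhibition reaches 70% but some replicates fall short; inactive = mean inhibition below 70%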
#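 Compound dosing: one dose per compound; test system: human S100A4 monomer with TAMRA-labelled myosin IIA peptide; probe or stimulus: TAMRA-labelled myosin IIA heavy-chain peptide probe, 5 nM; medium: HEPES buffer with Ca2+, pH 7.2; schedule: 5 min incubation before reading; benchmarks: neutral control DMSO, positive control TFP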
# XiGFP reactiv – activators of X-chromosome reactivation in mouse fibroblasts; activation, % at 7.58 µM; XiGFP mouse fibroblasts, % GFP-positive cells imaging, 3 d; cells co-treated with 5-aza-dC sensitizer; scaled so ellipticine positive control = 100%; actives 0.055% (n = 360,000);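 active = mean normalized replicate activation at least 10% and every replicate at or above 10%; inconclusive = only one of the two criteria met; inactive = mean below 10% and not all replicates reach 10%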;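 note: 0% = median of on-plate neutral control wells and 100% = ellipticine 6 µM median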
#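 material = 68-5-11 XiGFP fibroblast line | medium = DMEM plus 5-aza-dC sensitizer | schedule = 3 days compound exposure | benchmarks = positive control ellipticine, 6 µM final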
# AlphaScreen intf – AlphaScreen signal interference counter-screen hit. shares compounds with MLL AF4-AF9 inh. signal luminescence. AC50, µM (highest dose often 12 µM), inactives show at the top dose activity change, negative = inhibition. actives 45% (n = 530). AID 720494; cut-off not given, nearly all actives have AC50 up to about 14 µM
# * marks the source's active call; other numbers are inactive results; ? = inconclusive; nt = not tested or not shown. An excerpt weighted towards active compounds, which were near 1.3% of everything screened.
SMILES,CASP6 VEID inh,RAD54 branch,RAD52 inh,MLL AF4-AF9 inh,S100A4 inh HTS,XiGFP reactiv,AlphaScreen intf
Cn1nc(-c2ccccc2)cc1NS(=O)(=O)c1ccccc1,-0.5,nt,-2.4,-1.0,10.8,0.2,nt
Cc1cc(/C=N/n2c(COc3ccccc3C)nc3ccccc3c2=O)c(O)c([N+](=O)[O-])c1,-1.5,nt,-2.9,31.9*,-2.2,0.0,3.5%
N#Cc1nc(-c2cccs2)oc1N1CCN(Cc2ccccc2)CC1,-0.7,nt,-9.7,30.6*,-3.7,nt,-27.0%
CCN(CC)c1ccc(C(=O)O)cc1,-1.3,nt,-9.7,-0.7,-5.3,-0.1,nt
CN(C)C(CNC(C(=O)Nc1ccc([N+](=O)[O-])cc1Br)c1ccccc1)c1ccccc1 (stereo not given),0.1,nt,4.2,34.9*,39.3,0.0,-23.4%
Cc1ccc(C(c2c(O)nc3n(c2=O)CCS3)c2c(O)nc3n(c2=O)CCS3)cc1,5.7,nt,-7.3,-3.6,0.7,0.0,nt
Cn1ccc2c(/C=C/c3ccc(F)cc3)cc3c(c21)C1CCC3C1 (stereo not given),-1.1,1.5,-12.7,43.7*,-11.0,nt,9.4%
C[C@H]1CN([C@@H](C)CO)C(=O)c2cc(C#Cc3cccnc3)cnc2O[C@H]1CN(C)Cc1ccncc1,nt,3.9,nt,nt,nt,0.1,nt
CCOc1cc(N2CCOCC2)c(OCC)cc1NC(=O)c1ccc2ccccc2n1,2.9,nt,-28.3,37.6*,-0.1,0.0,-30.8%
COc1ccc(NC(=O)N2[C@@H]3CNC[C@H]2C3c2ccc(-c3ccc(OC)cc3)cc2)cc1 (stereo not given in full),-0.9,nt,2.3,2.7,-5.0,0.2,nt
COc1ccc(NC(=O)N(C)C[C@H]2OCCCC[C@@H](C)Oc3ccc(NS(=O)(=O)c4ccc(OC)cc4)cc3C(=O)N([C@@H](C)CO)C[C@@H]2C)cc1,nt,11.4,nt,nt,nt,0.5,nt
CN1CCN(c2ccc(S(=O)(=O)N3CCCCC3)cc2NC(=O)/C=C/c2ccc(Cl)c([N+](=O)[O-])c2)CC1,-1.7,-2.4,4.7,?,-2.8,0.2,2.2%
C[C@@H]1CN([C@H](C)CO)C(=O)c2cccc(NC(=O)C3CCOCC3)c2O[C@@H]1CN(C)Cc1ccc2c(c1)OCO2,1.1,3.4,-12.2,-0.7,-3.0,-1.0,nt
O=C(Nc1ccc(N2CCCC2)c(Cl)c1)c1ccc([N+](=O)[O-])o1,4.5,nt,-1.7,49.1*,-9.5,0.0,13µM*
Cc1ccc(C)c(S(=O)(=O)N2CCN(Cc3ccc(O)c4ncccc34)CC2)c1,4.7,nt,-13.0,82.0*,4.3,0.0,-31.1%
CN(C)c1ccc(C=c2c3ccccc3n3c2c2ccccc2[n+]3C)cc1,-26.2,nt,45.1,51.1*,-5.2,-0.2,3.45µM*
CN(C)C(=O)c1cccc(-c2cnc3c(NC=O)cc(-c4cc(F)c(F)c(F)c4)cn23)c1,5.6,6.0,-31.0,-2.5,-11.1,0.2,nt
CC(C)=CCc1cc(-c2oc3cc(O)cc(O)c3c(=O)c2O)ccc1O,19.0,6.0,-9.4,35.1*,-1.1,nt,-42.3%
O=C(Nc1ccccc1N1CCCC1)c1ccc([N+](=O)[O-])o1,6.6,-7.4,-12.6,17.4,-9.3,0.4,nt
COc1ccccc1Nc1nc(-c2ccccc2)nc2ccccc12,1.7,nt,-12.3,-12.1,-4.6,0.3,nt
Nc1ccc(O)c2c1C(=O)c1ccccc1C2=O,12.8,11.7,-16.0,37.8*,16.6,nt,-30.9%
COC(=O)C[C@H]1C[C@H]2c3cc(NC(=O)C4CCC4)ccc3O[C@H]2[C@@H](CO)O1,-3.3,-0.7,-3.6,-1.2,6.7,-0.1,nt
O=[N+]([O-])c1ccc(/C=N/Nc2ccnc3cc(Cl)ccc23)o1,2.0,15.7,-10.5,27.6*,-39.7,0.4,-29.0%
CCN(CC)c1ccc(N=Cc2cc(Br)ccc2O)cc1,-7.8,nt,9.6,46.0*,-22.6,2.0,-2.2%
CC(C)NC(=O)N(C)C[C@@H]1Oc2c(NS(C)(=O)=O)cccc2C(=O)N(C)C[C@H]1C,nt,nt,nt,nt,nt,0.3,nt
SMILES,CASP6 VEID inh,RAD54 branch,RAD52 inh,MLL AF4-AF9 inh,S100A4 inh HTS,XiGFP reactiv,AlphaScreen intf
CCOC(=O)CC1C(=O)NCCN1S(=O)(=O)c1ccccc1 (stereo not given),-2.3,nt,-11.7,0.8,-1.7,0.3,nt
C[C@H]1CN([C@@H](C)CO)C(=O)c2cc(NS(=O)(=O)c3ccc(Cl)cc3)ccc2O[C@H]1CN(C)CC1CC1,-1.4,-3.5,18.1,-9.9,2.0,0.1,nt
COc1ccc(N2CCC(CNC(=S)Nc3ccc(C)cc3C)C2)cc1 (stereo not given),-5.9,nt,-13.6,?,-10.1,-0.1,-13.6%
O=C(Nc1ccc(Cl)cc1)c1cc(S(=O)(=O)N2CCOCC2)cs1,nt,12.7,nt,nt,nt,nt,nt
Cc1cc(-c2cc(C)c(N)cc2C)c(C)cc1N,-1.8,8.0,-13.1,4.6,-1.6,0.2,nt
COc1ccc2nc3ccccc3nc2c1N,4.7,1.9,0.6,?,-15.4,-0.1,12µM*
O=C(N[C@@H]1CC[C@H](CC(=O)N2CCC(Cc3ccccc3)CC2)O[C@@H]1CO)c1cnccn1,0.3,3.5,3.3,-0.8,-29.4,0.5,nt
CC(=O)N1CCN=C1SCc1ccccc1,-0.9,7.3,-14.3,-2.7,-0.1,0.3,nt
CN(C)c1ccc(C=c2c3cc(O)ccc3n3c2cc(-c2ccccc2)[n+]3C)cc1,95.2*,nt,-42.2,77.8*,78.9*,0.0,2.46µM*
C#CCOCCOCCOCCNc1nc(N2CCN(C(=O)[C@H]([C@@H](C)CC)n3cc([C@@H](N)CC(C)C)nn3)CC2)nc(N2CCN(C(=O)[C@H]([C@@H](C)CC)n3cc([C@@H](N)CC(C)C)nn3)CC2)n1,-4.7,6.5,-22.4,17.9,-6.6,0.1,nt
C[C@H]1CN(C)C(=O)c2cc(NS(C)(=O)=O)ccc2O[C@@H]1CN(C)S(C)(=O)=O,nt,nt,nt,nt,nt,-0.1,nt
CCN(CC)c1ccc(C(=C2C=CC(=[N+](CC)CC)C=C2)c2ccc(S(=O)(=O)O)cc2S(=O)(=O)[O-])cc1,16.4,-15.4,-22.5,59.6*,6.6,0.0,7.89µM*
CCOC(=O)c1cnc2c(C)c(C)ccc2c1NCCN1CCOCC1,-0.5,19.6,0.5,-39.4,-2.6,0.3,nt
Cc1cccc(C)c1N=Nc1c(C)cc(O)cc1C,3.0,4.5,1.5,35.3*,4.5,0.0,10.1µM*
CCOc1ccc(NCc2cccn2-c2nnc(N3CCC(C(=O)NCCCN4CCCCC4CC)CC3)s2)cc1 (stereo not given),-87.6,24.6,32.8,38.2*,5.6,0.2,10.5µM*
